Experimental data from PMC3232455 (Molecular therapy : the journal of the American Society of …, 2011).

Columns and labels:
CLL cells = assay: MTT cell viability assay in primary CLL samples; assay type: cell-based, human; settings: six fresh primary CLL patient samples, 24 hours with 0-20 μM peptide
Outline: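 Human PBMCs isolated from fresh patient blood by density centrifugation and kept in RPMI 1640 with 10% FBS and penicillin/streptomycin. Seeded at 3 × 10^5 cells/well with 0–20 µmol/l unlabelled test peptide under tissue-culture conditions, then MTT read-out. Viability expressed as percentage of untreated controls.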

HeLa and glioma cells = settings: cited from earlier work

Substance	Cell viability (in words) (CLL cells)	Cell uptake and distribution (in words) (HeLa and glioma cells)
NH2-asrslhslaG-Ahx-rrrrrrrrGC-COOH [asr-a-r8]	no loss of viability	–
FFLIPKG-R8	–	diffusely label the cytoplasm within five minutes
